The source of these data is paper PMC7870562 (Bioorganic chemistry, 2020).

The structures appear in SMILES notation. A value given as a limit tells only on which side of the number the result lay.

Test [1] has as its system A431 cells. Briefly: MTT cytotoxicity / cell viability assay, A431. The settings on record: for IC50: Homo sapiens, A-431, 48 h; for selectivity index: IC50 HaCaT / IC50 A431. Type of test: cell-based, human. The essentials:
(§1)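 Cells in 5–10% FBS/DMEM were seeded at 5×10³ per well, refed at 24 h and grown to 70% confluence. They were treated for 48 h at 37°C, 5% CO2 with two-fold serial dilutions of test compound in DMSO (≤0.1%), […], in 8–10 repeats. After MTT, absorbance was read at 562 nm. Viability was expressed relative to DMSO controls and IC50 derived by nonlinear regression. Data are mean ± SD of ≥5 independent experiments in octuplicates.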

A further test concerns SK-Mel-28 cells. Briefly: MTT cytotoxicity / cell viability assay, SK-Mel-28. Type of test: cell-based, human. The conditions noted are these: for IC50: Homo sapiens, SK-MEL-28, 48 h; for selectivity index: IC50 melanocytes / IC50 SK-Mel-28. The method in brief:
as §1

For another test, the system named is HaCaT. Briefly: MTT cytotoxicity / cell viability assay, HaCaT keratinocytes. Type of test: cell-based. The settings on record: Homo sapiens, 48 h. The method in brief: as §1
A further test deals with UWBCC1 cells. Briefly: MTT cytotoxicity / cell viability assay, UWBCC1. Type of test: cell-based, human. The conditions noted are these: for IC50: Homo sapiens, 48 h; for selectivity index: IC50 HaCaT / IC50 UWBCC1. The method in brief:
as §1

The target of another test is c-Kit (Homo sapiens, UniProt P10721). Briefly: In vitro kinase activity assay. It counts as biochemical. The essentials:
(§2)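 Kinase profiling was run at Reaction Biology. IC50 values came from 10-dose mode, three-fold serial dilutions starting at 100 μM. Reference inhibitors were co-assayed at 1 and 10 μM.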

The target of another test is mTOR/FRAP1 (Homo sapiens, UniProt P42345). Briefly: In vitro kinase activity assay. Type of test: biochemical. The conditions noted are these: for IC50: mTOR/FRAP1 IC50, 10-dose, three-fold serial dilution from 100 μM. The method in brief: as §2
A further test relates to Melanocyte. Briefly: MTT cytotoxicity / cell viability assay, normal melanocytes. It counts as cell-based. The settings on record: Homo sapiens, 48 h. The method in brief:
as §1

The next test deals with CDK2/Cyclin A (Homo sapiens, UniProt P24941). Briefly: In vitro kinase activity assay. Type of test: biochemical. The settings on record: 10-dose, three-fold serial dilution from 100 μM. The essentials:
as §2

Another test addresses CDK2/Cyclin E (Homo sapiens, UniProt P24941). Briefly: In vitro kinase activity assay. Type of test: biochemical. The conditions noted are these: 10-dose, three-fold serial dilution from 100 μM. The essentials: as §2
The subject of test [2] is A375 cells. Briefly: MTT cytotoxicity / cell viability assay, A375. It counts as cell-based, human. The settings on record: for IC50: Homo sapiens, A-375, 48 h; for selectivity index: IC50 melanocytes / IC50 A375. The essentials: as §1
The subject of test [3] is A431 cells. Briefly: DAPI staining of apoptotic nuclei, A431. It counts as cell-based, human. The method in brief: (§3)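 Equal numbers of cells were seeded in T-25 flasks and exposed to test compound at different concentrations for 36 h. Cells were PBS-washed, stained with DAPI in PBS and imaged by fluorescence microscopy at 10x and 1.6×10x. Apoptotic nuclei were scored by morphology and expressed as percentage of cells.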

Test [4] concerns A375 cells. Briefly: DAPI staining of apoptotic nuclei, A375. Type of test: cell-based, human. The essentials: as §3
In test [5] the test system is A375 and A431 cells. Briefly: Scratch wound healing assay. Type of test: cell-based, human. The conditions noted are these: A375 and A431, ½IC50, IC50, 2×IC50, 48 h; for inhibition of wound closure: vs untreated controls. The essentials: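 Confluent A375 or A431 monolayers in complete DMEM received two parallel scratches made with a 200-μL pipette tip, then were washed. Wells were treated at ½IC50, IC50 or 2×IC50 for 48 h. Wound area was measured by image analysis as a percentage of the initial cell-free area versus 0 h and 48 h controls. Data are mean ± SD of three independent experiments; one-way ANOVA with Dunn's test.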

The test system of test [6] is A375 and A431 cells. Briefly: Western blot analysis of apoptosis, cell cycle and c-Kit markers. It counts as cell-based, human. The settings on record: A375 and A431, IC50 and 2×IC50, 48 h. The essentials:
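Cells were plated at 3×10⁵ overnight and treated at 0, IC50 or 2×IC50 (<0.1% DMSO) for 48 h. Lysates were made in ice-cold RIPA with protease/phosphatase inhibitors and PMSF (15 min), then run on SDS-PAGE. Blots were probed with primary antibodies at 1:250–1:1000 and HRP secondary at 1:2000. Bands were normalized to β-actin, GAPDH or Rab11 and given as % expression; three independent experiments, one-way ANOVA with Dunn's test.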

Test [7] has as its system A375 and A431 cells. Briefly: Colony formation assay. Type of test: cell-based, human. The conditions noted are these: A375 and A431, ½IC50, IC50, 2×IC50, concentration-dependent. The method in brief: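 DMSO ≤0.1% v/v was the vehicle control. Cells were trypsinized and ~1000 reseeded per 10-cm2 plate, then grown 10–14 days drug-free at 37°C, 5% CO2, with medium renewed every 2–3 days. Colonies were stained with 0.5% Gentian violet in ~64% methanol/4% paraformaldehyde. Results are percent of control, mean ± SD of three independent experiments.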

[8] abbreviates: A431, treated 36 hours at ½IC50.
[9] abbreviates: A375, treated 36 hours at ½IC50.

c-Kit, sequence (P10721 26-976): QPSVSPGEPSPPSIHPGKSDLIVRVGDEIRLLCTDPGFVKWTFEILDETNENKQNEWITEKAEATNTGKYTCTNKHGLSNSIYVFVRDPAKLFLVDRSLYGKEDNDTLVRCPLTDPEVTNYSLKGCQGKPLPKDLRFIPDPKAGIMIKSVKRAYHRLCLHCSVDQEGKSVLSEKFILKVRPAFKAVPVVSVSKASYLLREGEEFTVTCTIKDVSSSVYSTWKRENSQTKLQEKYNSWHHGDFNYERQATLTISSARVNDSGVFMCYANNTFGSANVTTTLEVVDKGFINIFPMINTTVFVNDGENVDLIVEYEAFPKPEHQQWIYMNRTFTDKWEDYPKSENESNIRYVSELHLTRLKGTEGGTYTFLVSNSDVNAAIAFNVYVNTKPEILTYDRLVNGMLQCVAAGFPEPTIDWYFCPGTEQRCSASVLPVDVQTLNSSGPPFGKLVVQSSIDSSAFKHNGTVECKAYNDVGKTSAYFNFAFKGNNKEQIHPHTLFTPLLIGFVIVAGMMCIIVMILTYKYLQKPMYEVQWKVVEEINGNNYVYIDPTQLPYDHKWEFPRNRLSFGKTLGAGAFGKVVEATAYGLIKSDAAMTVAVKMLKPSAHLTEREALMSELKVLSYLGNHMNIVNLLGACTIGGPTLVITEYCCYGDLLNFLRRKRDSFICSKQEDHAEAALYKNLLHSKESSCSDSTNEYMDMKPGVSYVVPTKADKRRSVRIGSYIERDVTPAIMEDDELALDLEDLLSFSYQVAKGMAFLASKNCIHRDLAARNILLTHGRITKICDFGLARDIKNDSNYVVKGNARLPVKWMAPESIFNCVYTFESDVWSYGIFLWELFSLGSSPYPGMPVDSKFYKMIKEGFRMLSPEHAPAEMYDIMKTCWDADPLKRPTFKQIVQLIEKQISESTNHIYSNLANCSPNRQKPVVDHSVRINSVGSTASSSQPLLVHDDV

The IC50 is the concentration needed to halve the response being measured. Low values mean greater potency, high ones weaker potency. Take `O=c1c(O)c(-c2ccc(O)c(O)c2)oc2cc(O)ccc12` [F0, 3´,4´,7-trihydroxyflavonol, reference compound]: the 50% inhibitory concentration (IC50) in the test on A431 cells [1] stood at 26 ± 1 µM; in the test on SK-Mel-28 cells, 29 ± 4 µM; in the test with HaCaT it was 30 ± 1.1 µM; with UWBCC1 cells, 28 ± 0.2 µM; against c-Kit, 1.34 µM; against mTOR/FRAP1 it was 28.7 µM. For the same molecule, the IC50 in the test on Melanocyte was found to be 33 ± 2.7 µM; at CDK2/Cyclin A, 2.62 µM; against CDK2/Cyclin E, 3.34 µM; with A375 cells [2] it was 21 ± 1 µM. The selectivity index came out at 1.2 in the test on A431 cells [1], 1.1 with SK-Mel-28 cells, 1.1 with UWBCC1 cells and 1.6 in the test on A375 cells [2].

Regarding `Cc1ccc2c(=O)c(O)c(-c3cccc(Cl)c3)oc2c1` [F8, 2-(3-Chlorophenyl)-3-hydroxy-7-methyl-4H-chromen-4-one], the IC50 in the test with A431 cells [1] is 8.3 ± 2.1 µM; with SK-Mel-28 cells it was 22 ± 3 µM; in the test with HaCaT it was 22 ± 0.2 µM; in the test on UWBCC1 cells, 6.7 ± 1.5 µM; against c-Kit, 0.54 µM; at mTOR/FRAP1, 23.9 µM. The IC50 was found to be 26 ± 3.8 µM in the test on Melanocyte, 7.16 µM against CDK2/Cyclin A, 17.1 µM against CDK2/Cyclin E and 8.4 ± 0.4 µM in the test with A375 cells [2]. Moreover, the selectivity index with A431 cells [1] was 2.7; with SK-Mel-28 cells, 1.1; in the test on UWBCC1 cells, 3.3; in the test on A375 cells [2] it was 3.1. Also, the “DAPI (+) apoptotic cells” value in the test with A431 cells [3] (A431, treated 36 hours at IC50) came to 12.8%; in the test with A431 cells [3] (setting [8]), 5.84%; with A375 cells [4] (A375, treated 36 hours at IC50), 11.3%; with A375 cells [4] (setting [9]) it was 6.5%.

Take `COc1cccc(-c2oc3cc(C)ccc3c(=O)c2O)c1` [F9, 3-Hydroxy-2-(3-methoxyphenyl)-7-methyl-4H-chromen-4-one]: the IC50 in the test with A431 cells [1] was determined as 9.2 ± 0.7 µM; with SK-Mel-28 cells, 17 ± 1 µM; in the test with HaCaT, 27 ± 0.3 µM; in the test on UWBCC1 cells it was 9.4 ± 0.3 µM; on c-Kit it was 0.12 µM; on mTOR/FRAP1, 1.42 µM. Further, the IC50 in the test on Melanocyte came out at 26 ± 1.6 µM; at CDK2/Cyclin A, 2.95 µM; at CDK2/Cyclin E it was 1.78 µM; with A375 cells [2], 12 ± 0.9 µM. Moreover, the selectivity index with A431 cells [1] was 2.9; in the test with SK-Mel-28 cells it was 1.5; with UWBCC1 cells, 2.9; in the test on A375 cells [2] it was 2.2. In addition, the “inhibition of wound closure” value with A375 and A431 cells [5] is given as 28–72%. The “DAPI (+) apoptotic cells” value is on record as 19.1% in the test on A431 cells [3] (A431, treated 36 hours at IC50); 7.93% in the test on A431 cells [3] (setting [8]); 18.2% in the test with A375 cells [4] (A375, treated 36 hours at IC50); 7.5% in the test with A375 cells [4] (setting [9]).

In the case of `O=c1c(O)c(-c2ccccc2)oc2cc(Br)ccc12` [F14, 7-Bromo-3-hydroxy-2-phenyl-4H-chromen-4-one], the IC50 with A431 cells [1] is 5.3 ± 2.1 µM; in the test with SK-Mel-28 cells, 22 ± 4.3 µM; with HaCaT, 24 ± 0.2 µM; in the test with UWBCC1 cells, 3.3 ± 1.3 µM; on c-Kit it was 0.13 µM; at mTOR/FRAP1, greater than 100 µM. In addition, the IC50 in the test with Melanocyte came to 24 ± 0.84 µM; at CDK2/Cyclin A it was 6.64 µM; against CDK2/Cyclin E, 5.38 µM; in the test on A375 cells [2], 15 ± 0.08 µM. In addition, the selectivity index is 4.5 in the test on A431 cells [1], 7.3 with UWBCC1 cells and 1.4 in the test on A375 cells [2]. The “DAPI (+) apoptotic cells” value in the test with A431 cells [3] (setting [8]) came to 6.92%; in the test on A375 cells [4] (A375, treated 36 hours at IC50), 10.9%; in the test on A375 cells [4] (setting [9]), 6.2%.

Regarding `O=c1c(O)c(-c2cccc(Cl)c2)oc2ccc(F)cc12` [F17, 2-(3-Chlorophenyl)-6-fluoro-3-hydroxy-4H-chromen-4-one], the IC50 in the test on A431 cells [1] worked out at 10 ± 2.6 µM; with SK-Mel-28 cells it was 25 ± 3.4 µM; with HaCaT it was 38 ± 0.8 µM; in the test on UWBCC1 cells it was 8.1 ± 1.2 µM; at c-Kit, 1.74 µM; against mTOR/FRAP1, 11.5 µM. The IC50 with Melanocyte was 32 ± 0.72 µM; against CDK2/Cyclin A, 4.57 µM; against CDK2/Cyclin E, 5.7 µM; with A375 cells [2] it was 13 ± 1 µM. Further, the values for the selectivity index in the test with A431 cells [1], in the test on UWBCC1 cells and in the test on A375 cells [2] were 3.8, 4.7 and 2.5, respectively. In the test with A375 and A431 cells [5], the “inhibition of wound closure” value is reported as 28–72%. In addition, the “DAPI (+) apoptotic cells” value with A431 cells [3] (A431, treated 36 hours at IC50) was found to be 18.4%; with A431 cells [3] (setting [8]), 8.81%; with A375 cells [4] (A375, treated 36 hours at IC50), 17.7%; in the test on A375 cells [4] (setting [9]) it was 6.9%.

On to `Cc1cc([N+](=O)[O-])c2oc(-c3ccc(Br)cc3)c(O)c(=O)c2c1` [F20, 2-(4-Bromophenyl)-3-hydroxy-6-methyl-8-nitro-4H-chromen-4-one], for which the 50% inhibitory concentration (IC50) in the test on A431 cells [1] was 0.2 ± 0.1 µM; with SK-Mel-28 cells it was 17 ± 3 µM; with HaCaT, 34 ± 0.6 µM; in the test with UWBCC1 cells, 0.12 ± 0.11 µM; against c-Kit it was 0.09 µM; in the test with Melanocyte it was 35 ± 0.23 µM. Also, the IC50 is 4.77 µM on CDK2/Cyclin A, greater than 100 µM at CDK2/Cyclin E and 6.3 ± 1 µM with A375 cells [2]. The values for the selectivity index with A431 cells [1], in the test on SK-Mel-28 cells and in the test on A375 cells [2] were roughly 170, 2.1 and 5.6, respectively. Moreover, in the test with A375 and A431 cells [6], the “expression level of pro-apoptotic protein Bax” value was “significantly increased”. For the same molecule, the “level of anti-apoptotic protein Bcl-2” value in the test with A375 and A431 cells [6] was “decreased”. Besides, in the test with A375 and A431 cells [6], the “protein expression levels of cyclin A2, cyclin E2 and CDK2” value is listed as “significantly suppress”. The “protein expression levels of phosphorylated c-Kit” value with A375 and A431 cells [6] is given as “significantly suppressed”. In addition, the “protein expression levels of cleaved caspases −3, −7, −8 and PARP” value in the test on A375 and A431 cells [6] (vs untreated controls) is “elevated”. Besides, the “scratched wound area closure (in words)” value with A375 and A431 cells [5] (dose-dependent) is listed as “significantly decreased”. The “DAPI (+) apoptotic cells” value with A431 cells [3] (A431, treated 36 hours at IC50) was 27.7%; in the test on A431 cells [3] (setting [8]) it was 14.6%; in the test with A375 cells [4] (A375, treated 36 hours at IC50), 20.4%; with A375 cells [4] (setting [9]), 8.2%. Moreover, at mTOR/FRAP1, the “inhibition of mTOR kinase activity (in words)” value is listed as “did not substantively inhibit”. Besides, in the test with A375 and A431 cells [7], the “percentage of colonies (in words)” value was “significantly reduced”.
